KCNK3 inh: human KCNK3 channel inhibition, primary screen; O14649; CHO-KCNK3 thallium flux, FluxOR fluorescence; stronger effect = lower value; B-score at 10 µM; hit rate 0.84% among 340,000; AID 602410;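 active = B-score under library mean minus 4 SD, starting fluorescence ratio at most library mean plus 5 SD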;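 also: more negative B-score means stronger inhibition of thallium flux through KCNK3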
hERG protect: compounds protecting human hERG from proarrhythmic drug block; AID 1511; hit rate 0.51% among 310,000; CHO-hERG, FluxOR thallium flux, dofetilide IC70 present; Q12809; activation (rescue from dofetilide block), less the hit threshold, % at 10 µM;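 active = activation above the mean of controls blocked by dofetilide plus 5 SD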;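 also: thallium influx through hERG after potassium depolarization seen as dye fluorescence rise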
KCNQ1 act: potentiators or activators of human KCNQ1 potassium channel. CHO-K1 KCNQ1, thallium flux FluxOR fluorescence; stronger effect = higher value. B-score at 10 µM. hit rate 0.35% among 310,000. AID 2648;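 active = fluorescence ratio B-score, a plate-corrected score, at least three library SD, with initial intensity B-score within 5 SD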
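Assay system: stable KCNQ1 CHO-K1 line; medium: assay buffer, equal DMSO in all wells; timing: 90 min dye loading and 20 min compound exposure, both at room temperature; technique: kinetic FluxOR thallium fluorescence, 10-s 1-Hz baseline, 110-s post-stimulus read; read-out basis: B score of baseline-normalized fluorescence ratio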
KCNK9 block: blocks the human KCNK9 two-pore domain potassium channel; Q9NPC2; hit rate 1.2% among 310,000; HEK293 KCNK9, FluxOR thallium flux fluorescence; stronger effect = lower value; B-score at 10 µM;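 active = ratio B-score over 3 SD below the library mean, with starting fluorescence within 5 SD of its mean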;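 also: negative B-score means less thallium flux so channel inhibition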
KCNQ1 inh: inhibitors of human KCNQ1 potassium channel; AID 2642; hit rate 1.3% among 310,000; P51787; CHO-K1 KCNQ1, FluxOR thallium flux fluorescence; stronger effect = higher value; B-score at 10 µM;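 active = compounds whose thallium flux B-score, printed positive for inhibition, exceeds three library SD while starting fluorescence stays within three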;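 also: channel opened by potassium depolarization with thallium stimulus after 20 min compound exposure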
KCC2 mod: modulators of human KCC2 chloride dependent transport | Q9H2X9 | KCC2 cells, thallium flux FluoZin-2 fluorescence | B-score of Tl+ flux slope (higher = more flux/activation; lower = inhibition) at 10 µM | hit rate 2.2% among 190,000;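 active = thallium flux slope and its plate-corrected score both differing from the plate sample mean at a set confidence after two filtering rounds, in either direction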;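 also: slope of fluorescence scaled to starting intensity during 10 to 20 s after thallium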
KCNQ1 inh valid: human KCNQ1 channel inhibition, validation assay; KCNQ1 cell line, FluxOR thallium flux fluorescence; shares compounds with KCNQ1 inh; inhibition, % at 10 µM; hit rate 93% among 1,600;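 active = primary screen active, with duplicate mean exceeding buffer control mean plus 3 SD of buffer wells, cut at about 28% in these data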;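 also: 0% = buffer control ratio and 100% = XE991 inhibitor control ratio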
CHO Tl flux: counter-screen for KCNQ1 inhibitors: effect in parental CHO cells; shares compounds with KCNQ1 inh; parental CHO-K1, FluxOR thallium flux fluorescence ratio; stronger effect = lower value; zero means no signal rise above baseline; fluorescence ratio (Tl flux) at 10 µM; hit rate 21% among 1,600; AID 588366;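 active = mean of duplicate thallium-flux fluorescence ratios in parental host cells more than 5 SD below the buffer control mean, cut at about 0.38 in these data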;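 also: ratio is peak minus minimum fluorescence divided by baseline fluorescence; actives read low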
KCNQ1 APC inh: human KCNQ1 inhibition validated by electrophysiology. shares compounds with KCNQ1 inh. KCNQ1-CHO cells, automated patch clamp current. calls only at 10 µM. hit rate 20% among 490. AID 624120;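 active = KCNQ1 current drop exceeding 3 SD of negative control wells, seen in both duplicate runs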;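 also: steady state current during a 2 s step from -80 to +40 mV; negative values mean current inhibition and positive values mean potentiation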
KCNQ2 inh: selectivity of KCNQ1 inhibitors: inhibition of rat KCNQ2 channel; shares compounds with KCNQ1 inh; KCNQ2 cells, FluxOR thallium flux fluorescence; inhibition, % at 10 µM; hit rate 71% among 1,600;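 active = mean percent inhibition of the KCNQ2 thallium signal more than 5 SD above the buffer-only control wells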;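 also: KCNQ2 expressed in CHO cells; 0% = buffer control wells and 100% = XE-991 inhibitor control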
KCNQ1 KCNE1 spec: human KCNQ1/KCNE1 inhibition in KCNQ1 specificity screen; inhibition, % at 10 µM; shares compounds with KCNQ1 inh; hit rate 77% among 1,600; KCNQ1/KCNE1 cells, FluxOR thallium flux fluorescence; AID 652147;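 active = mean percent inhibition of duplicate wells above the buffer-only control mean plus 3 SD of those controls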;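 also: 0% = buffer only wells and 100% = XE-991 inhibitor control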
An asterisk follows results filed as active; i = inactive; · = no result given; + = active, no number. This is a sample that favours compounds with a hit; in the whole collection about 4.1% have one here.

SMILES	KCNK3 inh	hERG protect	KCNQ1 act	KCNK9 block	KCNQ1 inh	KCC2 mod	KCNQ1 inh valid	CHO Tl flux	KCNQ2 inh	KCNQ1 KCNE1 spec	others
CC(=O)N(CCC(Cc1ccccc1)c1ccco1)Cc1ccco1 (configuration not stated)	i	-14.7	i	i	i	-3.26	·	·	·	·
O=C(NC1CCN(Cc2ccccc2)CC1)c1cn(-c2ccccc2)nc1-c1cccnc1	i	-10.9	i	i	i	·	·	·	·	·
CCOc1ccccc1C(=O)NCC(=O)NNC(=O)c1cccs1	i	·	·	·	·	·	·	·	·	·
COc1ccccc1C(=O)NCC(=O)n1nc(C)cc1C	i	-12.2	i	i	i	·	·	·	·	·
COc1ccccc1CNC(=O)c1cccc(S(=O)(=O)N2CCCC2)c1	i	·	·	·	·	·	·	·	·	·
O=S1(=O)CCS(=O)(=O)C1c1ccccc1	i	-8.5	i	i	i	·	·	·	·	·
Cc1ccc(S(=O)(=O)N/N=C/c2cccc([N+](=O)[O-])c2)cc1	i	-7.0	i	i	i	-0.0581	·	·	·	·
COc1ccc(CCNC(=O)c2ccc(NC(=O)CC3SC(N4CCCC4)=NC3=O)cc2)cc1OC (configuration not stated)	i	·	·	·	·	·	·	·	·	·
COc1ccc2c(c1)OC[C@H]1[C@H]2N2C(=O)CN(Cc3ccccc3)C(=O)[C@@]2(C)[C@H]1c1ccccc1	i	·	·	·	·	·	·	·	·	·
COc1ccc(-c2nc(NC(=O)c3cc(C(C)(C)C)nn3C)sc2C)cc1	i	-12.6	i	i	16*	-0.348	128.5*	0.414	88.7%*	126.0%*	KCNQ1 APC inh=i
Cc1cc(C(=O)OCc2nnc(-c3ccccc3)o2)c(C)n1-c1ccccc1	i	-7.7	i	i	10*	0.351	132.5*	0.331*	108.3%*	173.0%*
NC(=O)C1CCN(C2=C(Cl)C(=O)c3ccccc3C2=O)CC1	i	-36.8	i	i	19*	-2.39	129.0*	0.294*	86.3%*	+
O=C(c1ccc2c(c1)OCO2)C1CCCN(Cc2cccc(C(F)(F)F)c2)C1 (configuration not stated)	i	-5.6	i	i	7*	·	88.0*	0.431	96.0%*	97.0%*	KCNQ1 APC inh=i
CCn1c(-c2cc(-c3cccc(OC)c3)nc3ccccc23)n[nH]c1=S	i	-12.4	i	i	6*	2.71*	80.5*	0.472	i	95.0%*
COc1cc(OC)cc(-c2c(-c3cccs3)c3cc(-c4ccc(OC)c(OC)c4)ccc3n2C)c1	i	·	·	·	·	·	·	·	·	·
C=CCN1C(=O)/C(=C/c2ccc(-c3ccc(F)cc3)o2)SC1=S	i	-21.6	i	i	i	·	·	·	·	·
CCCCCCCCNc1ncnc2ccccc12	i	-35.9	i	i	9*	·	125.0*	0.372*	75.7%*	117.5%*
COC(=O)CSc1nnc(-c2cccnc2)n1-c1cc(OC)cc(OC)c1	i	-9.9	i	i	i	1.06	·	·	·	·
Cc1cccc(NS(=O)(=O)c2ccc(C3CCCCC3)cc2)c1	i	-8.4	i	i	7*	-0.78	0.0	0.609	i	i
CCN(CC)C(C(=O)NC1CCCCC1)c1ccc(C)cc1 (configuration not stated)	i	-11.1	i	i	7*	-1.37	75.0*	0.45	65.0%*	110.0%*

Screening results (PubChem)
